The nature of this experiment: Displacement of [125I]TZDM from beta amyloid protein 42. Summed up:
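Competition binding against [125I]TZDM on pre-formed Ab42 aggregates. Mixtures incubated 3 h at room temperature. Bound and free radioligand separated by vacuum filtration through GF/B filters, then two washes with 10% EtOH at room temperature. Filter-bound radioactivity counted by gamma counter. Ki obtained by nonlinear regression of the inhibition data.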
In general terms: In a radioligand displacement assay an active substance lowers the binding of a labelled ligand.
`Nc1ccc(/C=C/c2ccc(-c3nc4cc(OCCCF)ccc4o3)cc2)cc1`: the Ki (as a rule, a measure of affinity in units of concentration, obtained from inhibition or displacement) stood at 450 pM.

With `CNc1ccc(/C=C/c2ccc(-c3nc4ccc(OCCCF)cc4s3)cc2)cc1`, the affinity, expressed as Ki, was 480 pM. The value for `CN(C)c1ccc(/C=C/c2ccc(-c3nc4ccc(OCCCF)cc4o3)cc2)cc1` was 460 pM. The figure for `Nc1ccc(/C=C/c2ccc(-c3nc4ccc(OCCF)cc4o3)cc2)cc1` is 470 pM. Consider `Nc1ccc(/C=C/c2ccc(-c3nc4ccc(OCCCF)cc4s3)cc2)cc1`, for which the Ki was determined as 550 pM. As for `CNc1ccc(/C=C/c2ccc(-c3nc4cc(OCCCF)ccc4s3)cc2)cc1`, the affinity, expressed as Ki, was 380 pM. `CNc1ccc(/C=C/c2ccc(-c3nc4ccc(OCCF)cc4s3)cc2)cc1`: the inhibition constant Ki is 520 pM. As for `Nc1ccc(/C=C/c2ccc(-c3nc4cc(OCCF)ccc4s3)cc2)cc1`, the affinity, expressed as Ki, was 410 pM. The value for `CNc1ccc(/C=C/c2ccc(-c3nc4cc(OCCCF)ccc4o3)cc2)cc1` was 450 pM.

`CNc1ccc(/C=C/c2ccc(-c3nc4cc(OCCF)ccc4o3)cc2)cc1` registered a Ki of 740 pM. For `CN(C)c1ccc(/C=C/c2ccc(-c3nc4ccc(OCCF)cc4o3)cc2)cc1`, the Ki is 450 pM. The value for `[11CH3]Nc1ccc(-c2nc3ccc(O)cc3s2)cc1` [PITTSBURGH COMPOUND B] was 770 pM; that for `CNc1ccc(/C=C/c2ccc(-c3nc4ccc(OCCF)cc4o3)cc2)cc1` was 500 pM; that for `CN(C)c1ccc(/C=C/c2ccc(-c3nc4cc(OCCF)ccc4s3)cc2)cc1` was 350 pM. The value for `Nc1ccc(/C=C/c2ccc(-c3nc4ccc(OCCF)cc4s3)cc2)cc1` was 590 pM; that for `CN(C)c1ccc(/C=C/c2ccc(-c3nc4ccc(OCCCF)cc4s3)cc2)cc1` was 120 pM; that for `CN(C)c1ccc(/C=C/c2ccc(-c3nc4cc(OCCF)ccc4o3)cc2)cc1` was 440 pM. As for `CN(C)c1ccc(/C=C/c2ccc(-c3nc4ccc(OCCF)cc4s3)cc2)cc1`, affinity was put at a Ki of 570 pM. The value for `CN(C)c1ccc(/C=C/c2ccc(-c3nc4cc(OCCCF)ccc4s3)cc2)cc1` was 490 pM; that for `Nc1ccc(/C=C/c2ccc(-c3nc4ccc(OCCCF)cc4o3)cc2)cc1` was 590 pM; that for `CNc1ccc(/C=C/c2ccc(-c3nc4cc(OCCF)ccc4s3)cc2)cc1` was 100 pM. The value for `CNc1ccc(/C=C/c2ccc(-c3nc4ccc(OCCCF)cc4o3)cc2)cc1` was 680 pM; that for `Nc1ccc(/C=C/c2ccc(-c3nc4cc(OCCCF)ccc4s3)cc2)cc1` was 420 pM. The value for `CN(C)c1ccc(/C=C/c2ccc(-c3nc4cc(OCCCF)ccc4o3)cc2)cc1` was 470 pM. `Nc1ccc(/C=C/c2ccc(-c3nc4cc(OCCF)ccc4o3)cc2)cc1`: the affinity corresponds to a Ki of 320 pM.
